Assay [1] is described as follows: Cytotoxicity against human H460 cells by MTT assay. Type of assay: functional, cell-based. The note with it: NCI-H460. The method in brief:
(§1)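 MTT read-out measured on a microplate reader, with IC50 derived for each of the five lines (BGC-823, HepG2, H460, HeLa, HCT-116). Adriamycin was the positive control.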
(In general: Tetrazolium dyes change colour on reduction, which living cells bring about.)

Assay [2] in a line: Cytotoxicity against human BGC823 cells by MTT assay. Type of assay: functional, cell-based. The note with it: BGC-823. The method in brief: as §1
The test system of assay [3] is HCT-116. As to the kind of experiment: Cytotoxicity against human HCT116 cells by MTT assay. Type of assay: functional, cell-based. Put shortly:
as §1

Assay [4] deals with HeLa. As to the kind of experiment: Cytotoxicity against human HeLa cells by MTT assay. Type of assay: functional, cell-based. The method in brief: as §1
Assay [5] deals with Staphylococcus aureus. The assay can be described thus: Antimicrobial activity against Staphylococcus aureus ATCC 25923 by micro broth dilution method. Type of assay: functional. The method in brief:
(§2)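 Bacterial panel run against B. subtilis ATCC 6633 and S. aureus ATCC 25923. Read-out is minimal inhibitory concentration (MIC), reported as the mean of three independent experiments. Ciprofloxacin served as the reference antibacterial.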

For assay [6], the system named is Escherichia coli. As to the kind of experiment: Antimicrobial activity against Escherichia coli ATCC 25922 by micro broth dilution method. Type of assay: functional, organism-based. Put shortly: (§3)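 Endpoint is the minimal inhibitory concentration (MIC), reported as the mean of three independent experiments. Reference drugs were ciprofloxacin for the bacteria and amphotericin B for the fungi. E. coli ATCC 25922 and P. aeruginosa ATCC 27853 were tested in a panel with B. subtilis ATCC 6633 and S. aureus ATCC 25923.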
Background: In broth dilution the organism is exposed to a series of concentrations in liquid medium.

Assay [7] concerns HepG2. The assay can be described thus: Cytotoxicity against human HepG2 cells by MTT assay. Type of assay: functional, cell-based.
Assay [8] deals with Pseudomonas aeruginosa. The assay can be described thus: Antimicrobial activity against Pseudomonas aeruginosa ATCC 27853 by micro broth dilution method. Type of assay: functional, organism-based. The method in brief:
as §3

The test system of assay [9] is Bacillus subtilis. The assay can be described thus: Antimicrobial activity against Bacillus subtilis ATCC 6633 by micro broth dilution method. Type of assay: functional. Put shortly:
as §2

The test system of assay [10] is Candida albicans. The assay can be described thus: Antimicrobial activity against Candida albicans ATCC 10231 by micro broth dilution method. Type of assay: functional. Put shortly:
as §3

Assay [11] deals with Aspergillus niger. As to the kind of experiment: Antimicrobial activity against Aspergillus niger ATCC 1015 by micro broth dilution method. Type of assay: functional. Put shortly:
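Antifungal MIC against A. niger, reported as the mean of three independent experiments. Amphotericin B served as the reference antifungal.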

Values after ≈ are worked out from the molar mass of the structure shown. Active and inactive are the calls of the source. No cut-off for these calls is given here.

What is called IC50 is the concentration that inhibits the measured activity by half. Read a high IC50 as lower potency. Take `COc1cccc2c1C(=O)c1c(O)c3c(c(O)c1C2=O)C[C@@](O)(C(=O)CO)C[C@@H]3O[C@H]1C[C@H](N)[C@H](O)[C@H](C)O1` [DOXORUBICIN]: the half-inhibitory concentration (IC50) in assay [1] was 0.98 µM; in assay [2], 1.48 µM; in assay [3], 1.38 µM; in assay [4] it was 0.97 µM.
Broadly, the MIC is the lowest concentration that inhibits growth of the organism. `CC(=O)C(C)CCCCc1cc(O)c(C)c(=O)o1` (centres undefined): 128 µg/mL (≈ 507 µM) was the least that counted as inhibitory in [5] (MIC). Also, the result in assay [6], in assay [8], in assay [9], in [10] and in assay [11] was inactive. For the same compound, the IC50 in [1], in assay [2], in assay [3], in assay [7] and in assay [4] was more than 200 µM in each case.
Turning to `Cc1c(O)cc(CCCCC(C)(C)O)oc1=O`, the result in [5], in [6], in assay [8], in assay [9], in [10] and in [11] was inactive. Besides, the IC50 in assay [1], in assay [2], in [3], in [7] and in [4] was more than 200 µM each time.
In [5], `COc1cc(CCCCC(C)(C)O)oc(=O)c1C` registered an MIC of 128 µg/mL (≈ 503 µM). The outcome in assay [6], in [8], in assay [9], in assay [10] and in assay [11] was inactive. Besides, the concentration for half-maximal inhibition (IC50) in assay [1], in assay [2], in [3], in [7] and in assay [4] was more than 200 µM each time.
Turning to `CCC(C)CCCCc1cc(O)c(C)c(=O)o1` (centres undefined), the MIC in assay [5] and in assay [9] was 16 µg/mL (≈ 67.1 µM) each time. Moreover, the outcome in assay [6], in [8], in [10] and in assay [11] was inactive. Moreover, the half-maximal inhibitory concentration (IC50) in assay [1], in [2], in assay [3], in assay [7] and in assay [4] was more than 200 µM throughout.
Turning to `O=C(O)c1cn(C2CC2)c2cc(N3CCNCC3)c(F)cc2c1=O` [CIPROFLOXACIN], the MIC in assay [5] came to 0.5 µg/mL (≈ 1.51 µM); in [9], 0.12 µg/mL (≈ 0.362 µM).
On to `Cc1c(O)cc(CCCCC(C)[C@H](C)O)oc1=O` (some centres undefined), for which the minimum inhibitory concentration (MIC) in assay [5] and in assay [9] was 128 µg/mL (≈ 503 µM) throughout. Further, the outcome in [6], in assay [8], in assay [10] and in assay [11] was inactive. Also, the IC50 in [1], in assay [2], in [3], in assay [7] and in assay [4] was more than 200 µM each time.
In the case of `Cc1c(O)cc(CCCCC(C)C)oc1=O`, the minimum inhibitory concentration (MIC) in assay [5] and in assay [9] was 4 µg/mL (≈ 17.8 µM) each time. Further, the result in assay [6], in assay [8], in assay [10] and in [11] was inactive. Moreover, the half-maximal inhibitory concentration (IC50) in assay [1], in assay [2], in assay [3], in assay [7] and in assay [4] was more than 200 µM each time.
Compound `C[C@@H]1[C@H](O)[C@@H](C)/C=C/C=C/C=C/C=C/C=C/C=C/C=C/[C@H](O[C@@H]2O[C@H](C)[C@@H](O)[C@H](N)[C@@H]2O)C[C@@H]2O[C@](O)(C[C@@H](O)C[C@@H](O)[C@H](O)CC[C@@H](O)C[C@@H](O)CC(=O)O[C@H]1C)C[C@H](O)[C@H]2C(=O)O` [AMPHOTERICIN B] came in with a minimal inhibitory concentration (MIC) in [11] of 1 µg/mL (≈ 1.08 µM).
On to `Cc1c(O)cc(CCCC(C)C)oc1=O`, for which the MIC stood at 8 µg/mL (≈ 38 µM) in assay [5] and 32 µg/mL (≈ 152 µM) in assay [9]. In addition, the outcome in [6], in [8], in assay [10] and in [11] was inactive. The half-inhibitory concentration (IC50) in assay [1], in assay [2], in assay [3], in [7] and in assay [4] was more than 200 µM in each case.

The values are drawn from ChEMBL document CHEMBL3085692, “Violapyrones A-G, α-pyrone derivatives from Streptomyces violascens isolated from Hylobates hoolock feces” (J Nat Prod, 2013).
